Calls of active or inactive are those of the source. No cut-off for these calls is given here.

Assay [1] in a line: Photostability of compound in pH 7.4 buffer assessed as formation of 4-fluorobenzaldehyde incubated for 6 hrs under visible light irradiation by HPLC analysis.
Assay [2] has as its target T1, Potassium voltage-gated channel subfamily KQT member 2 (Homo sapiens, UniProt O43526). As to the kind of experiment: Activation of human Kv7.2 expressed in CHO cells assessed as current amplitude at 10 uM measured after 10 secs upon drug wash-out at holding potential of -40 mV by whole cell patch clamp electrophysiology assay. The assay is classed as cell-based. The essentials:
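Human Kv7.2 transiently expressed in CHO cells, whole-cell patch clamp at 20–22°C, pH 7.4 HEPES-buffered extracellular solution under constant perfusion. Cells held at -80 mV; 3-s ramps -80 to +20 mV with and without compound; current at -40 mV taken as drug/control amplitude ratio, followed over time during application and wash-out; mean ± SEM of ≥3 cells from ≥2 transfections.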

Assay [3] can be described thus: Photostability of compound in pH 7.4 buffer assessed as retention time of metabolite incubated for 6 hrs under visible light irradiation by HPLC/MS analysis.
A short description of assay [4]: Photostability of compound in pH 7.4 buffer assessed as formation of 4-fluorobenzaldehyde incubated for 6 hrs under visible light irradiation by GCMS analysis.
Assay [5] can be described thus: Photostability of compound in pH 7.4 buffer assessed as metabolite with phenazinium-dimer formation incubated for 6 hrs under visible light irradiation by HPLC/MS/MS analysis.
The target in assay [6] is Voltage-gated potassium channel, KQT; KCNQ2(Kv7.2)/KCNQ3(Kv7.3) (Homo sapiens, UniProt O43525+O43526). As to the kind of experiment: Activation of human Kv7.2/Kv7.3 expressed in CHO cells assessed as increase in channel current amplitude by whole cell patch clamp electrophysiology assay. The assay is classed as cell-based. The essentials:
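Human Kv7.2 plus Kv7.3 cDNAs co-transfected into CHO cells; whole-cell patch clamp at 20–22°C, extracellular solution pH 7.4. Drug applied at 0.01–10 μM to test concentration-dependent current increase.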

The target of assay [7] is T2, Potassium voltage-gated channel subfamily KQT member 3 (Homo sapiens, UniProt O43525).
T2 sequence (O43525 whole entry): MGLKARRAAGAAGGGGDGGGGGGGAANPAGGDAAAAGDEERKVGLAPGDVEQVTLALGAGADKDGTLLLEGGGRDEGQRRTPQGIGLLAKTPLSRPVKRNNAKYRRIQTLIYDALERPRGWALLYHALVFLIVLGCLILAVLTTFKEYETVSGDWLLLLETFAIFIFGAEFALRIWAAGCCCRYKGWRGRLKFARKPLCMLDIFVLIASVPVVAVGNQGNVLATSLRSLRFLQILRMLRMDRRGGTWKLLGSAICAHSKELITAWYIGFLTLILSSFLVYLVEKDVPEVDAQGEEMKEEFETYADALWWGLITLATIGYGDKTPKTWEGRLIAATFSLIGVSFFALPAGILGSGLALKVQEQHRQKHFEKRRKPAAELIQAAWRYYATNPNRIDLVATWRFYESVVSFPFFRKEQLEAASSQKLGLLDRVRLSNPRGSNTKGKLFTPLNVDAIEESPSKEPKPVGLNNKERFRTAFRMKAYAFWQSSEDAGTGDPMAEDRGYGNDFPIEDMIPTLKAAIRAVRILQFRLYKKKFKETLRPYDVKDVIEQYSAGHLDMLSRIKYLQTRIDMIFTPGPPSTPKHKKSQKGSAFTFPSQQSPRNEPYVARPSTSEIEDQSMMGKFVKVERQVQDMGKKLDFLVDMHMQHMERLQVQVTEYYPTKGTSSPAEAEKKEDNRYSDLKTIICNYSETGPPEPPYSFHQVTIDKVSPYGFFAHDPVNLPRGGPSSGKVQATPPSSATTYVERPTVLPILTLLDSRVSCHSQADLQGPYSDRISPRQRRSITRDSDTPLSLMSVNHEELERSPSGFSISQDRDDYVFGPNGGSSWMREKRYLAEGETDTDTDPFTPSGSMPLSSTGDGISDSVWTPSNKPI
Nature of the assay: Activation of human Kv7.3 expressed in CHO cells assessed as increase in channel current amplitude by whole cell patch clamp electrophysiology assay. It counts as cell-based. (In general: Patch clamp records ionic current or voltage across a cell membrane.)

In assay [8] the target is T1, Potassium voltage-gated channel subfamily KQT member 2. As to the kind of experiment: Potency index, ratio of EC50 for RET to EC50 for test compound for activation of human Kv7.2 expressed in CHO cells. The assay is classed as cell-based.
Assay [9] has the same target. Nature of the assay: Activation of human Kv7.2 expressed in CHO cells assessed as leftward shift in half-activation voltage at 0.03 uM in constant voltage pulse by whole cell patch clamp electrophysiology assay. It counts as cell-based. The gist of the method:
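CHO cells transiently expressing human Kv7.2, whole-cell patch clamp at 20–22°C, pH 7.4 bath. Currents activated by constant voltage pulses before and after 0.03 μM drug. Normalized conductance/voltage curves fitted to a double Boltzmann function to obtain half-activation voltage (V1/2).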

T1 sequence (O43526 whole entry, the tested form may be a part): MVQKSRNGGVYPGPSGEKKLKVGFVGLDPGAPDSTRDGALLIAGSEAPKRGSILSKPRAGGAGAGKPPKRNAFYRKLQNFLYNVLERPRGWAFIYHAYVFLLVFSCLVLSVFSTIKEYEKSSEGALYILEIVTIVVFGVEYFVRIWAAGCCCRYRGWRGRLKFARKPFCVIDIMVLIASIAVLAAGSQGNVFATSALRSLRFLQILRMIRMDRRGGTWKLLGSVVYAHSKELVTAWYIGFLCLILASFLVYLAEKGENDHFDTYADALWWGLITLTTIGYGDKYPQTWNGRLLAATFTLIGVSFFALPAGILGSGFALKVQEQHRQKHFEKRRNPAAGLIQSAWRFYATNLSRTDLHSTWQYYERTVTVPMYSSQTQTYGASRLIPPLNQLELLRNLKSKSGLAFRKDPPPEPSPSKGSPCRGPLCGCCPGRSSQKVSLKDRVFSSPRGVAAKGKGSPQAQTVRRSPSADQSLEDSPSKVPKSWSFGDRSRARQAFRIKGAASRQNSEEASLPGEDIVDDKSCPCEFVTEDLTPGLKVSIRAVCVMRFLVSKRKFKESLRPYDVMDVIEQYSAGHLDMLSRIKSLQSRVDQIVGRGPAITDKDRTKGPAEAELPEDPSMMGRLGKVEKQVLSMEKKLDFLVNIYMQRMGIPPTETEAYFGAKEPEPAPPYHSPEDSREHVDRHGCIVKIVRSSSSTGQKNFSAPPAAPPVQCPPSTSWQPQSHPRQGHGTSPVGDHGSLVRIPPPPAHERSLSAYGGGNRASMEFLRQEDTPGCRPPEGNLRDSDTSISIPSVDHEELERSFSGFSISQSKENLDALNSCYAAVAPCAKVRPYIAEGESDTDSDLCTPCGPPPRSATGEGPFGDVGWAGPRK
Voltage-gated potassium channel, KQT; KCNQ2(Kv7.2)/KCNQ3(Kv7.3), sequence (O43526 whole entry, one chain of several): as the sequence (O43526 whole entry, the tested form may be a part) above

For the compound `CCOC(=O)Nc1ccc(NCc2ccc(F)cc2)cc1N` [EZOGABINE], the Drug metabolism result in assay [1], in assay [4] and in assay [5] was “Metabolite detected” in each case. In addition, in assay [2], the result was inactive. Further, the Retention time in [3] came out at 5.98 min.
As usually defined, the EC50 is the midpoint of the concentration-response curve. For `CC(C)(C)CC(=O)Nc1ccc2c(ccn2Cc2ccc(C(F)(F)F)cc2)c1`, the EC50 in [6] stood at 340 nM; in assay [7], 920 nM.
For the compound `CCCCCCC(=O)Nc1ccc2c(ccn2Cc2ccc(C(F)(F)F)cc2)c1`, the Ratio EC50 in [8] turned out to be 12. Besides, the V1/2 in assay [9] turned out to be 18 mV.

(Values after ChEMBL document CHEMBL4402547, “Synthesis and Pharmacological Characterization of Conformationally Restricted Retigabine Analogues as Novel Neuronal Kv7 Channel Activators” (J Med Chem, 2020).)
